Source: PubChem
bCat nuc transl = alters nuclear translocation of beta-catenin in HeLa cells; immunofluorescence imaging; nuclear translocation activity, % at 5 µM; 190,000 compounds, 0.3% hits; AID 1665;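 active = nuclear translocation activity above 50% at 5 µM, with a well cell count of 50 or more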;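 note: per-cell ratio of nuclear to cytoplasmic median beta-catenin stain intensity; plate controls were DMSO negative control for no effect and GSK-3 inhibitor IX positive control for full effect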
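Test system: human HeLa cells, native beta-catenin. Compound dosing: 5 µM primary single dose, 0.1% DMSO, 0.02–20 µM confirmation series. Incubation: compound exposure 24 h at 37°C. Detection: beta-catenin immunostaining with DAPI counterstain, 20x imaging, 6 fields/well. Read-out basis: Nuclear/cytoplasmic beta-catenin signal ratio, % activation.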
Dynein transport = blocks dynein driven cargo transport along microtubules; 3617.4 mouse cells, GR-EGFP nuclear translocation imaging; test concentration mostly 20 µM; stimulated with dexamethasone, 1 µM; active compounds read low; z-score, hits read low; 220,000 compounds, 0.47% hits; AID 1381;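 active = plate z-score of nuclear minus cytoplasmic receptor signal below a set negative limit, without overly bright fluorescence or cell loss, cut at about -3.5 in these data, passing the limit was not always enough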;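 note: z-score of nuclear minus cytoplasmic ring GR-EGFP intensity difference per well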
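Buffer or medium: Induction medium lacking tetracycline, stripped serum | Also added: Dexamethasone agonist, 1.0 µM final, for 30 min | Timing: 48 h induction, 1 h compound, 30 min dex at 37 °C | Detection: Formaldehyde fixation, Hoechst nuclear stain, 10x automated fluorescence imaging | Measure: Nuclear versus cytoplasmic GR-EGFP signal, averaged per well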
CHOP inh = blocks CHOP induction under ER stress. CHO-K1 CHOP-promoter luciferase, tunicamycin-induced, 15-18 h. inhibition, % at 10 µM. 220,000 compounds, 3.8% hits. AID 2732;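 active = compounds that reduced the stress-induced luciferase reporter signal by more than about 70% of percent inhibition, limit read from the data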;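 note: 0% = tunicamycin plus vehicle and 100% = wells without tunicamycin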
L major viab = Leishmania major promastigote growth inhibition | Leishmania major promastigotes, resazurin fluorescence viability | 200,000 compounds, 9% hits | inhibition, % at 10 µM | AID 1063; in the data active = inhibition above about 50%;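 note: promastigotes grown with compound for 44 hours at 28 °C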
Autophagy HCS = alters autophagy in cells | MEF GFP-LC3 puncta imaging; test concentration mostly 10 µM | calls only at 10 µM (by protocol) | 190,000 compounds, 0.98% hits;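 active = percentage of spot-positive cells more than 3 SD above its plate mean, without a fluorescence outlier flag or 80% toxicity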;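 note: spot-positive cell cutoff set from DMSO-treated cells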
MT stabilize HCS = stabilizes microtubules in HeLa cells; HeLa tubulin immunostaining HCS, 24 h; share of cells brighter than vehicle mean+2SD; % tubulin-high responders, % at 10 µM; 200,000 compounds, 0.83% hits;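 active = plate Z-score above 3 for both tubulin-high and condensed-nucleus cell shares, with cell loss under 80%, at 10 µM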;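 note: anti alpha tubulin signal scored within the nucleus-defined area of each cell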
* hit, by the source's call; i = inactive; · = no result given; + = active, no number. Sampled rows, rich in hits. Any-hit rate of the full collection: about 12%.

SMILES | bCat nuc transl | Dynein transport | CHOP inh | L major viab | Autophagy HCS | MT stabilize HCS
Cc1cc(C)nc(NS(=O)(=O)c2ccc(NC(=O)C3COc4ccccc4O3)cc2)n1 (centres undefined) | -0.9 | 1.87 | 8.8 | -6.4 | i | 4.2
COc1nc2c(C)cccc2cc1-c1noc(-c2ccncc2)n1 | 0.7 | · | · | · | · | ·
CCOC(=O)c1nn(-c2ccc(Cl)cc2)c2nnc(Cc3ccccc3)c(=O)n12 | 1.3 | 0.126 | 67.0 | -9.6 | i | 2.5
Cc1ccc(Cl)cc1N1CCN(c2cccc[n+]2C)CC1 | -3.6 | 0.662 | 18.8 | 73.6* | i | 1.5
COc1ccc(CNCCC(c2ccc(F)cc2)c2ccc(OC)cc2)cc1 (centres undefined) | -2.9 | 1.42 | 67.7 | 100.4* | i | 2.8
O=C(COc1ccccc1)Nc1ccc2c(c1)Cc1cc(NC(=O)COc3ccccc3)ccc1-2 | -1.9 | -0.384 | -22.6 | -8.2 | i | 5.3
COCCn1c(-c2ccc(OC(F)(F)C(F)C(F)(F)F)cc2)nc2c1c(=O)[nH]c(=O)n2CC(C)C (centres undefined) | · | 0.785 | 73.3* | 7.7 | i | 0.8
CCOc1ccc(Oc2c(/C=N/NC(=O)C3CC3)c(C)nn2-c2ccccc2)cc1 | -0.7 | 0.879 | 47.3 | 22.0 | i | 4.7
O=C(Nc1ccc2c(c1)C(=O)N(CC1CCCO1)C2=O)c1cccc(Br)c1 (centres undefined) | -1.3 | 0.344 | 73.3* | -0.2 | i | 1.8
CCOC(=O)c1c(C)n(-c2ccc(C)cc2)c2c(C(C(C)=O)C(=O)O)c(Br)c(O)c(O)c12 (centres undefined) | -5.3 | -2.53 | -53.1 | 50.0* | i | 1.4
COc1ccccc1N(C)S(=O)(=O)c1ccc(C(=O)Nc2ccc3nc(C)sc3c2)cc1 | -1.0 | -0.287 | 35.0 | 99.7* | i | 2.4
CC(=O)NN1C(=O)c2ccccc2NC1c1ccco1 (centres undefined) | -4.2 | -0.286 | -2.3 | -5.3 | i | 2.7
Cc1ccc(NCc2ccccc2OCc2ccccc2F)cc1 | -0.4 | -0.0554 | 84.7* | 5.8 | i | 2.8
OCCNCc1cc(Br)ccc1OCc1ccccc1 | -1.7 | -1.1 | 6.4 | 4.1 | i | 1.4
CCOc1ccc(NC(=O)CN(c2ccc([N+](=O)[O-])cc2)S(=O)(=O)c2ccccc2)cc1 | -0.3 | -0.688 | 16.8 | 31.2 | i | 14.1*
CCOc1cc(CNCc2ccncc2)cc(Br)c1OCc1ccc(F)cc1 | 1.6 | -0.0992 | 52.0 | 92.7* | i | 2.9
O=[N+]([O-])c1ccc(/C=N/Nc2nc(-c3ccccc3)c3cc(Br)ccc3n2)o1 | · | 0.305 | 82.4* | 92.6* | i | 2.1
Cc1ccc2nc(C)cc(Nc3ccc([N+](=O)[O-])cc3)c2c1 | 0.0 | 1.12 | 103.5* | 100.5* | + | 5.1
CC1CCCN(C(=O)C2CCN(CC(C)c3ccccc3)CC2)C1 (centres undefined) | -1.2 | -0.155 | -5.1 | 1.5 | i | 3.7
CC1=NOC(=O)/C1=C\c1ccc(-c2ccc(Cl)cc2Cl)o1 | 2.8 | -1.94 | 112.1* | 92.9* | i | 1.9
S=C(Nc1ccc(Cl)cc1)NC1CC2CCCC(C1)N2C1CCCC1 (centres undefined) | · | 1.02 | 31.2 | 77.1* | i | 1.3
COc1cc(OC)c(NC(=O)C(=O)CC(=O)c2ccc(C)cc2C)cc1Cl | -0.8 | 2.77 | 49.0 | 100.0* | i | 3.6
COc1ccc(N2CCN(C(=O)Cn3cnc4c(cnn4-c4ccccc4)c3=O)CC2)cc1 | -1.2 | 1.54 | 11.1 | -4.0 | i | 1.8
Cc1cc(C)nc(N/N=C/c2ccccc2Cl)n1 | 0.2 | 0.692 | -0.9 | · | · | ·
O=C(CSc1nnc(-c2cccnc2)n1Cc1ccco1)Nc1nc(-c2ccc(F)cc2)cs1 | 1.9 | -0.444 | 9.6 | 73.3* | i | 8.3
SMILES | bCat nuc transl | Dynein transport | CHOP inh | L major viab | Autophagy HCS | MT stabilize HCS
CCCCC(CC)C(=O)Nc1ncc([N+](=O)[O-])s1 (centres undefined) | 0.3 | -1.06 | 57.0 | 59.0* | i | 6.1
Cc1cc(SCC(=O)OCC(=O)NCC2CCCO2)c(C)cc1Br (centres undefined) | -3.5 | -0.976 | 20.6 | -7.8 | i | 2.8
CCCCCCCCc1nnc(N)s1 | -0.9 | -0.176 | 6.1 | · | · | ·
CCCS(=O)(=O)N1CCN(Cc2c[nH]c3ccccc23)CC1 | 0.3 | 2.03 | 2.6 | 5.4 | i | 4.0
CC(C)N1CCN(Cc2nc3ccccc3s2)CC1CCO (centres undefined) | -0.6 | -0.293 | -10.3 | -5.9 | i | 0.5
COc1ccc(C=O)cc1COc1ccc(Cl)cc1[N+](=O)[O-] | -1.3 | -0.564 | 42.5 | -3.3 | i | 2.3
COc1cc(NC(=O)C2CCCCC2)c(OC)cc1NC(=O)CCC(=O)NCc1ccco1 | -5.8 | -0.202 | -0.2 | -7.3 | i | 1.3
Cc1csc(NC(=O)c2cc3c(s2)-c2ccccc2OC3)n1 | -4.5 | -0.129 | 81.0* | 4.2 | · | 1.8
CCOc1ccccc1NC1=CC(=O)CC(c2ccccc2)C1 (centres undefined) | 0.7 | 0.131 | 18.4 | -5.2 | i | 24.7*
CCOC(=O)C1CCN(CCC(=O)Nc2ccc(C)cc2)CC1 | -0.7 | 0.284 | -4.5 | 56.5* | i | 1.9
CN(C)S(=O)(=O)Oc1cccc(C(=O)Nc2ccc(Cl)c(Cl)c2)c1 | -1.8 | 0.714 | -0.3 | -2.8 | i | 0.9
CCOC(=O)c1sc(NC(=O)C2CCC2)cc1C | -1.6 | -0.433 | -23.2 | 7.4 | i | 1.8
COc1cc2[nH]c(=O)n(Cc3ccccc3Cl)c(=O)c2cc1OC | -8.2 | -0.187 | 13.8 | -0.9 | i | 2.8
Cc1nc2ccc(S(=O)(=O)Nc3cc(-c4nc5cccnc5s4)ccc3C)cc2s1 | 3.8 | 0.43 | -5.8 | 0.9 | i | 21.3*
COC(=O)C(C(=O)OC)C(C[N+](=O)[O-])c1ccc(OC)c(OC)c1 (centres undefined) | 0.1 | -0.567 | 3.9 | 99.9* | i | 2.4
O=C(Nc1ccc(S(=O)(=O)N2CCCC2)cc1)c1ccc(CN2CCc3ccccc3C2)cc1 | 1.7 | -0.472 | 70.0* | 90.0* | i | 6.1
CCC(=O)Nc1nnc(SCC(=O)Nc2ccc(F)cc2)s1 | -2.2 | -0.768 | 25.2 | 9.3 | i | 1.8
CC(=O)NC1(c2nnnn2CCOC(=O)Nc2ccc(Cl)cc2)CCCC1 | 4.5 | 0.997 | 1.3 | -5.4 | i | 2.7
CCOC(=O)C1CCCN(CCC(=O)Nc2cccc(C)c2)C1 (centres undefined) | 1.0 | 1.06 | -10.9 | 16.7 | + | 1.7
O=C(Nc1ccc2oc(-c3ccccc3F)nc2c1)c1ncn[nH]1 | -4.6 | -0.294 | -14.3 | 100.3* | i | 1.2
Cn1cc(S(=O)(=O)Nc2ccc(OC(F)(F)F)cc2)c(=O)n(C)c1=O | -1.2 | -0.894 | 14.5 | · | · | ·
COc1ccc(N2C(=S)N=C(Nc3ccccc3)C23CCCCC3)cc1 | 10.1 | 0.113 | 101.4* | 0.7 | i | 3.4
Cc1nn(-c2ccc(F)cc2)c2sc(C(=O)N3CCCCCC3)cc12 | · | 1.4 | 32.1 | -0.7 | i | 2.0
